Data reported in PMC5188857 (Brazilian Journal of Medical and Biological Research, 2016).
“And” between values parts separate entries of the source, which are not always exact repeats. Equal entries are not always repeated. Where two headings read alike, the source gives them in different places.

Experiments:
Solubility at pH 7.4 = assay type: physicochemical; settings: 50 mM sodium phosphate buffer
In short: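 Working stock was spiked into 50 mM sodium phosphate buffer, pH 7.4, and held 2 h; concentrations up to 100 µM were tested. Samples were centrifuged at 1,000 g for 20 min at room temperature. Supernatant was diluted 1:1 in acetonitrile and quantified by LC-MS/MS (phenyl column, positive-ion MRM, internal standard).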

[1] = Plasma protein binding by equilibrium dialysis, rat plasma; assay type: in vitro ADME; settings: 10 µM, means±SD, n=6
In short: (§1)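 Equilibrium dialysis used plasma (human or rat) spiked with 10 µM test compound in the donor side against phosphate buffer in the acceptor side. Plates were sealed and incubated 6 h at 37°C, 60 rpm, 5% CO2. Diclofenac (5 µM) served as positive control. Bound percentage is given as mean±SD, n=6.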

[2] = Plasma protein binding by equilibrium dialysis, human plasma; assay type: in vitro ADME; settings: 10 µM, means±SD, n=6
In short: as §1

[3] = Permeability on MDCK-MDR1 cell monolayer; assay type: in vitro ADME; settings: dog; for Papp B→A at 129 min: MDCK-MDR1; for Papp A→B at 129 min: MDCK-MDR1, Papp apical to basolateral, MDCK-MDR1 monolayer, n=3
MDCK-MDR1 cells = experiment: Permeability on MDCK-MDR1 cell monolayer; assay type: in vitro ADME; settings: MDCK-MDR1 monolayer, n=3
P-gp = experiment: Permeability on MDCK-MDR1 cell monolayer; assay type: in vitro ADME; settings: dog, MDCK-MDR1
Plasma stability, rat = assay type: in vitro ADME
In short: (§2)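 Test-compound-spiked rat or human plasma was incubated 6 h at 37°C. Percent recovery was then determined, reported as mean±SD, n=6.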

Plasma stability, human = assay type: in vitro ADME
In short: as §2

[4] = In vitro metabolism in rat liver microsomes; assay type: in vitro ADME
[5] = In vitro metabolism in human liver microsomes; assay type: in vitro ADME
[6] = In vitro metabolism in rat hepatocytes; assay type: in vitro ADME; settings: rat, hepatocytes
rat hepatocytes = experiment: In vitro metabolism in rat hepatocytes; assay type: in vitro ADME; settings: rat hepatocytes, 0.5 µM
[7] = In vitro metabolism in human hepatocytes; assay type: in vitro ADME; settings: human, hepatocytes
human hepatocytes = experiment: In vitro metabolism in human hepatocytes; assay type: in vitro ADME; settings: human hepatocytes, 0.5 µM, two separate experiments
CYP2D6 = CYP2D6 (Homo sapiens, UniProt P10635); experiment: CYP profiling with purified isozyme; assay type: in vitro ADME; settings: purified human CYP2D6 isozyme (Cypex)
In short: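 Purified human recombinant CYP isozyme ([…]) was pre-incubated 10 min, then run with 0.5 µM test compound and 2 mM NADPH in phosphate buffer at 37°C. CYP-specific probe substrates were incubated separately. Parent loss over time was measured by LC-MS/MS. Half-life came from nonlinear regression to a first-order decay equation.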

CYP3A4 = CYP3A4 (Homo sapiens, UniProt P08684); experiment: CYP inhibition in human liver microsomes; assay type: in vitro ADME
mice motor coordination = experiment: Rota-rod test; assay type: in vivo; settings: 10 µg/kg iv, 3, 10 and 30 min after administration
In short: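 Adult male Swiss Webster mice (~40 g) were trained 1 day and 1 h before testing. Only those staying ≥1 min without falling were used. Test compound (10 µg/kg) or saline was given iv via the orbital plexus, 6 mice per group. At 3, 10 and 30 min, falls were counted over a 4-min observation, with latency to each fall recorded.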

mice = experiment: Acute toxicity test, single dose; assay type: in vivo; settings: for Body temperature: 100 μg/kg ip
In short: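 Female Swiss Webster mice (25–30 g), 6 per condition, got a single ip dose of 100 μg/kg test compound, with saline controls. Behaviour, motor coordination, muscle tone, CNS and autonomic signs, water and food intake and lethality were scored during the first hour, at 2, 4 and 8 h, then daily to day 14. Anal-probe body temperature was taken before dosing and at 30 and 60 min.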

[8] = cited from earlier work
[9] = single dose 100 μg/kg ip, 14 days observation

Sequence of CYP3A4 (P08684 whole entry): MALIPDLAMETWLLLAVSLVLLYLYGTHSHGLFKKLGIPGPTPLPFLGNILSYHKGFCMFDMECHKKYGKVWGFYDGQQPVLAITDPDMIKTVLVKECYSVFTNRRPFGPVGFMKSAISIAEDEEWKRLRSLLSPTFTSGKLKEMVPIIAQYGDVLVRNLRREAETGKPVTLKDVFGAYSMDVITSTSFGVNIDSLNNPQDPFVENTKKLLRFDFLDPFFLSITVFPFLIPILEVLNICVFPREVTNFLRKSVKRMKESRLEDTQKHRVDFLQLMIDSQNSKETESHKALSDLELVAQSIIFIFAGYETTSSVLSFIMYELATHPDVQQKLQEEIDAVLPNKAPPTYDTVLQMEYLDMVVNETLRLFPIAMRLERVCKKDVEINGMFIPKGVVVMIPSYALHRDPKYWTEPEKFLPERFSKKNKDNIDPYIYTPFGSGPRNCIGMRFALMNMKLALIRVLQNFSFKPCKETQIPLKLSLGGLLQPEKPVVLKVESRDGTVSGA
Sequence of CYP2D6 (P10635 whole entry): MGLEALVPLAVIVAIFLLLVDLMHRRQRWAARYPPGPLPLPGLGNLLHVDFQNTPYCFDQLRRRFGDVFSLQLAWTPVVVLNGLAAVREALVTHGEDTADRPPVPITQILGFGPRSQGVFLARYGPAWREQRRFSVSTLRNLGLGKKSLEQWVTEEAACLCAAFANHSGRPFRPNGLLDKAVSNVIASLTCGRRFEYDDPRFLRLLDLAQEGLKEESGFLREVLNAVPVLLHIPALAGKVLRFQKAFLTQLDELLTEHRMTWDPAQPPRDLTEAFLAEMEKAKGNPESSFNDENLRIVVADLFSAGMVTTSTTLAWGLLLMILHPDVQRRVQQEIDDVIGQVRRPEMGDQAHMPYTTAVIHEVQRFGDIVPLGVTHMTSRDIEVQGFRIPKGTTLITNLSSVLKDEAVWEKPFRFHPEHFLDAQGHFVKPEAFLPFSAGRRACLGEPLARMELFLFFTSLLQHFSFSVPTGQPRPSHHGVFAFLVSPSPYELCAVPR

For `COc1ccc(CCN2CCN(c3ccccc3OC)CC2)cc1OC.Cl` [LDT5, 1-(2-methoxyphenyl)-4-[2-(3,4-dimethoxyphenyl)ethyl]piperazine monohydrochloride], the solubility at 2 h (Solubility at pH 7.4) was ≥ 100 µM, the “Binding to plasma proteins” value [1] was 80±2% and the “Binding to plasma proteins” value [2] was 73±1%. For the same compound, the Papp B→A at 129 min [3] was 32.4 ± 1.1 ×10⁻⁶ cm/s, the Papp A→B at 129 min [3] was ~32 ×10⁻⁶ cm/s and the “Papp apical to basolateral” value (MDCK-MDR1 cells) was 32.2±1.1 ×10^-6 cm/s. For the same compound, the efflux ratio at 129 min (P-gp) was 1, the recovery at 6 h (Plasma stability, rat) was 87 ± 4% and the recovery at 6 h (Plasma stability, human) was 91 ± 4%. For the same compound, the half-life at 0.5 µM ([4]; male, Sprague Dawley, rat, liver microsomes) was 10 min, the Intrinsic clearance ([4]; rat liver microsomes, 0.5 µM, two separate experiments) was 6.4 mL·min^-1·g liver^-1 and 6.7 mL·min^-1·g liver^-1 and the half-life at 0.5 µM ([5]; both, human, liver microsomes) was > 30 min. For the same compound, the Intrinsic clearance ([5]; human liver microsomes, 0.5 µM) was < 0.6 mL·min^-1·g liver^-1, the half-life at 0.5 µM [6] was 11 min and the Intrinsic clearance (rat hepatocytes) was > 2 mL·min^-1·g liver^-1. For the same compound, the half-life at 0.5 µM [7] was 120 min, the Intrinsic clearance (human hepatocytes) was < 0.2 mL·min^-1·g liver^-1 and 0.22 mL·min^-1·g liver^-1 and the half-life at 0.5 µM (CYP2D6) was 5 min. The IC50 (CYP3A4) was > 100 µM, the IC50 (CYP3A4; read-out: IC50 CYP3A4, human liver microsomes, substrate testosterone) was > 100 µM and the “Effect on motor coordination (rota-rod)” value (mice motor coordination) was “no acute effect on mice motor coordination”. For the same compound, the Body temperature (mice; 30 min after administration) was 35.5±0.2 °C, the Body temperature (mice; 60 min after administration) was 35.17±0.31 °C and the Changes in behavior (mice; [9]) was “no changes in behavior”. The Lethality (mice; [9]) was “no lethality”.
For `C=C[C@H]1C[N@@]2CC[C@H]1C[C@@H]2[C@@H](O)c1ccnc2ccc(OC)cc12` [quinidine, reference compound], the Papp B→A at 129 min [3] was 39.5 ± 2.8 ×10⁻⁶ cm/s and the Papp A→B at 129 min [3] was 0.19 ± 0.05 ×10⁻⁶ cm/s.
For `CCOc1ccccc1OCCN[C@H](C)Cc1ccc(OC)c(S(N)(=O)=O)c1` [tamsulosin], the “Binding to human plasma proteins” value [8] is listed as “around 99%”.
